IC50 and MTD data for 19 molecules are collected here from ChEMBL document CHEMBL1144441, “Identification of a novel cardenolide (2''-oxovoruscharin) from Calotropis procera and the hemisynthesis of novel derivatives displaying potent in vitro antitumor activities and high in vivo tolerance: structure-activity relationship analyses” (J Med Chem, 2005).

The structures appear in SMILES notation.

For one assay, the system named is U373 MG. In words: Concentration required for 50% growth inhibition of human U373 cancer cell lines after 3 days of culture. In kind it is functional, cell-based, U-373MG ATCC. As to conditions: 72 h. The procedure, abridged:
(§1)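 MTT overall-growth assay on the five lines. Cells were plated for 24 h at 10 000–40 000 cells/mL, depending on cell type. Nine concentrations from 10^-9 to 10^-5 M in semilog steps were applied for 72 h. Formazan was read at 570 nm against a 630 nm reference, in sextuplicate. IC50 = concentration reducing overall growth by 50% versus untreated control.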

The next assay relates to Mus musculus. In words: Maximum tolerated dose after intraperitoneal administration in mouse (period of 28 days). In kind it is functional. The procedure, abridged: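 Healthy, non-tumour-bearing B6D2F1 mice given one acute intraperitoneal dose, three mice per dose group, doses 5, 10, 20, 40, 80, 120 and 160 mg/kg. Survival and body weight followed for 28 days after injection. MTD is the highest single dose causing no deaths over the period.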

The next assay has as its system A549. In words: Concentration required for 50% growth inhibition of human A549 cancer cell lines after 3 days of culture. The following applies: A549, 72 h. In kind it is functional, cell-based. The procedure, abridged: as §1
In the next assay the test system is HCT-15. In words: Concentration required for 50% growth inhibition of human HCT-15 cancer cell lines after 3 days of culture. In kind it is functional, cell-based. As to conditions: HCT-15, 72 h. The procedure, abridged: as §1
The test system of the next assay is LoVo. In words: Concentration required for 50% growth inhibition of human LoVo cancer cell lines after 3 days of culture. The format is functional, cell-based. The following applies: 72 h. The procedure, abridged: as §1
The nature of assay [1]: Concentration required for 50% growth inhibition of human Hs 683 cancer cell lines after 3 days of culture. In kind it is functional, cell-based. As to conditions: 72 h. The procedure, abridged:
as §1

Assay [2] deals with Sodium/potassium-transporting ATPase subunit alpha-1 (Sus scrofa, UniProt P05024). In words: In vitro inhibitory activity against porcine Na+/K+-ATPase. The procedure, abridged:
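Porcine cerebral cortex Na+/K+-ATPase (3 × 10-3 units), preincubated 30 min at 37 °C in 30 mM Tris-HCl pH 7.4, 5 mM MgCl2 with inhibitor (1 to 50 000 nM). ADP formation coupled via pyruvate kinase/lactate dehydrogenase, excess phosphoenolpyruvate, to NADH oxidation.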

One may read the IC50 as the concentration that gives 50% inhibition. The low end stands for higher potency, the high end for lower potency. A word on the MTD: it is the largest dose that counted as tolerated. A high value points to a wide tolerated range. `C[C@@H]1C[C@@]2(NCCS2)C2(O)O[C@@H]3C[C@@]4(CO)[C@@H](CC[C@@H]5[C@@H]4CC[C@]4(C)[C@@H](C6=CC(=O)OC6)CC[C@]54CO)C[C@H]3O[C@@H]2O1` (stereo partly specified): the IC50 in the assay on U373 MG turned out to be 31 nM; in the assay with A549, 4 nM; in the assay on HCT-15, 21 nM; in the assay on LoVo it was 13 nM; in assay [1] it was 3 nM. Also, in the assay on Mus musculus, the MTD was found to be 5 mg/kg.

Regarding `Cc1ccc(S(=O)(=O)OC[C@]23C[C@H]4OC5(O)[C@@H](O[C@H](C)C[C@@]56NC(=O)CS6)O[C@@H]4C[C@@H]2CC[C@@H]2[C@@H]3CC[C@]3(C)[C@@H](C4=CC(=O)OC4)CC[C@]23CO)cc1` (stereo partly specified), the IC50 in the assay on U373 MG was 326 nM; with A549 it was 48 nM; with HCT-15 it was 382 nM; with LoVo, 89 nM; in assay [1] it was 45 nM.

As for `CC(O)CCC(=O)OC[C@]12C[C@H]3OC4(O)[C@@H](O[C@H](C)C[C@@]45NC(=O)CS5)O[C@@H]3C[C@@H]1CC[C@@H]1[C@@H]2CC[C@]2(C)[C@@H](C3=CC(=O)OC3)CC[C@]12CO` (stereo partly specified), the IC50 in the assay on U373 MG worked out at 1190 nM; with A549, 414 nM; in the assay on HCT-15, 1500 nM; in the assay on LoVo, 1560 nM; in assay [1] it was 370 nM. The molecule further yielded an MTD in the assay on Mus musculus greater than 40 mg/kg.

`C[C@@H]1C[C@@]2(N=C(N)CS2)[C@]2(O)O[C@@H]3C[C@@]4(C=O)[C@@H](CC[C@@H]5[C@@H]4CC[C@]4(C)[C@@H](C6=CC(=O)OC6)CC[C@]54O)C[C@H]3O[C@@H]2O1`: the IC50 in assay [2] was determined as 68 nM; with U373 MG it was 40 nM; with A549, 25 nM; in the assay with HCT-15, 28 nM; with LoVo, 10 nM; in assay [1], 4 nM. For the same molecule, the MTD with Mus musculus was found to be 5 mg/kg.

With `C[C@@H]1C[C@@]2(NC(=O)CS2)C2(O)O[C@@H]3C[C@@]4(COC(=O)c5ccccc5)[C@@H](CC[C@@H]5[C@@H]4CC[C@]4(C)[C@@H](C6=CC(=O)OC6)CC[C@]54CO)C[C@H]3O[C@@H]2O1` (stereo partly specified), the IC50 amounted to 4170 nM in the assay with U373 MG; 625 nM in the assay on A549; 3620 nM with HCT-15; 2370 nM in the assay with LoVo; 778 nM in assay [1]. The molecule also had an MTD in the assay with Mus musculus greater than 40 mg/kg.

For the molecule `C[C@@H]1C[C@@]2(N[C@H](CC(=O)c3ccccc3)CS2)C2(O)O[C@@H]3C[C@@]4(CO)[C@@H](CC[C@@H]5[C@@H]4CC[C@]4(C)[C@@H](C6=CC(=O)OC6)CC[C@]54CO)C[C@H]3O[C@@H]2O1` (stereo partly specified), the IC50 with U373 MG amounted to 34 nM; in the assay with A549, 3 nM; with HCT-15 it was 34 nM; in the assay with LoVo, 18 nM; in assay [1], 4 nM. Further, the MTD with Mus musculus came out at 80 mg/kg.

With `C[C@@H]1C[C@@]2(N[C@@H](CC(=O)c3ccccc3)CS2)C2(O)O[C@@H]3C[C@@]4(CO)[C@@H](CC[C@@H]5[C@@H]4CC[C@]4(C)[C@@H](C6=CC(=O)OC6)CC[C@]54CO)C[C@H]3O[C@@H]2O1` (stereo partly specified), the IC50 amounted to 38 nM with U373 MG; 4 nM with A549; 44 nM in the assay with HCT-15; 18 nM in the assay with LoVo; 4 nM in assay [1]. Moreover, the MTD with Mus musculus is 80 mg/kg.

For `C[C@@H]1C[C@@]2(N[C@H](CC(O)c3ccccc3)CS2)C2(O)O[C@@H]3C[C@@]4(CO)[C@@H](CC[C@@H]5[C@@H]4CC[C@]4(C)[C@@H](C6=CC(=O)OC6)CC[C@]54CO)C[C@H]3O[C@@H]2O1` (stereo partly specified), the IC50 with U373 MG was 28 nM; with A549, 2 nM; with HCT-15 it was 31 nM; in the assay on LoVo it was 19 nM; in assay [1] it was 3 nM.

As to `C[C@@H]1C[C@@]2(N[C@@H](CC(=O)c3ccccc3)CS2)C2(O)O[C@@H]3C[C@@]4(C=O)[C@@H](CC[C@@H]5[C@@H]4CC[C@]4(C)[C@@H](C6=CC(=O)OC6)CC[C@]54CO)C[C@H]3O[C@@H]2O1` (stereo partly specified), the IC50 in the assay on U373 MG worked out at 84 nM; in the assay with A549, 18 nM; with HCT-15, 92 nM; in the assay with LoVo, 100 nM; in assay [1], 22 nM. In the assay with Mus musculus, this molecule displayed a maximum tolerated dose (MTD) of 10 mg/kg.

For `Cc1ccc(S(=O)(=O)OC[C@]23C[C@H]4OC5(O)[C@@H](O[C@H](C)C[C@@]56N=C(N)CS6)O[C@@H]4C[C@@H]2CC[C@@H]2[C@@H]3CC[C@]3(C)[C@@H](C4=CC(=O)OC4)CC[C@]23CO)cc1` (stereo partly specified), the IC50 in the assay with U373 MG was 9960 nM; with A549 it was 2720 nM; with HCT-15 it was 5800 nM; with LoVo it was 1060 nM; in assay [1] it was 1430 nM. The molecule further registered an MTD in the assay on Mus musculus of 10 mg/kg.

For `COC(=O)OC[C@]12C[C@H]3OC4(O)[C@@H](O[C@H](C)C[C@@]45N=C(N)CS5)O[C@@H]3C[C@@H]1CC[C@@H]1[C@@H]2CC[C@]2(C)[C@@H](C3=CC(=O)OC3)CC[C@]12CO` (stereo partly specified), the IC50 with U373 MG turned out to be 320 nM; in the assay on A549, 42 nM; in the assay with HCT-15 it was 442 nM; in the assay on LoVo, 245 nM; in assay [1], 49 nM. Further, the MTD in the assay on Mus musculus is greater than 40 mg/kg.

`C[C@@H]1C[C@@]2(NCCS2)[C@]2(O)O[C@@H]3C[C@@]4(C=O)[C@@H](CC[C@@H]5[C@@H]4CC[C@]4(C)[C@@H](C6=CC(=O)OC6)CC[C@]54O)C[C@H]3O[C@@H]2O1`: the IC50 with U373 MG came to 32 nM; in the assay on A549, 5 nM; with HCT-15, 27 nM; in the assay on LoVo it was 17 nM; in assay [1], 4 nM. Further, in the assay on Mus musculus, the MTD turned out to be 1.25 mg/kg.

On to `CC(=O)OC[C@]12C[C@H]3OC4(O)[C@@H](O[C@H](C)C[C@@]45NC(=O)CS5)O[C@@H]3C[C@@H]1CC[C@@H]1[C@@H]2CC[C@]2(C)[C@@H](C3=CC(=O)OC3)CC[C@]12CO` (stereo partly specified), for which the IC50 in the assay with U373 MG was 4600 nM; in the assay with A549, 1860 nM; in the assay on HCT-15 it was 4430 nM; with LoVo, 2770 nM; in assay [1], 2780 nM. This molecule showed an MTD in the assay with Mus musculus greater than 40 mg/kg.

As for `C[C@@H]1C[C@@]2(NC(=O)CS2)C2(O)O[C@@H]3C[C@@]4(COS(C)(=O)=O)[C@@H](CC[C@@H]5[C@@H]4CC[C@]4(C)[C@@H](C6=CC(=O)OC6)CC[C@]54CO)C[C@H]3O[C@@H]2O1` (stereo partly specified), the IC50 with U373 MG is 7310 nM; in the assay with A549 it was 3650 nM; in the assay with HCT-15, greater than 10000 nM; in the assay with LoVo, 8390 nM; in assay [1], 3420 nM.

As for `C[C@@H]1C[C@@]2(N=C(N)CS2)C2(O)O[C@@H]3C[C@@]4(COC(=O)CCc5ccccc5)[C@@H](CC[C@@H]5[C@@H]4CC[C@]4(C)[C@@H](C6=CC(=O)OC6)CC[C@]54CO)C[C@H]3O[C@@H]2O1` (stereo partly specified), the IC50 in the assay with U373 MG was greater than 10000 nM; with A549, 4730 nM; with HCT-15, greater than 10000 nM; in the assay with LoVo, 4840 nM; in assay [1], greater than 10000 nM. The maximal tolerated dose (MTD) with Mus musculus was greater than 40 mg/kg.

With `C[C@@H]1C[C@@]2(NC(=O)CS2)C2(O)O[C@@H]3C[C@@]4(COC(=O)CCc5ccccc5)[C@@H](CC[C@@H]5[C@@H]4CC[C@]4(C)[C@@H](C6=CC(=O)OC6)CC[C@]54CO)C[C@H]3O[C@@H]2O1` (stereo partly specified), the IC50 was 4190 nM with U373 MG; greater than 10000 nM in the assay on A549; greater than 10000 nM in the assay on HCT-15; greater than 10000 nM in the assay with LoVo; greater than 10000 nM in assay [1]. In the assay with Mus musculus, the MTD was greater than 40 mg/kg.

In the case of `C[C@@H]1C[C@@]2(N=C(N)CS2)C2(O)O[C@@H]3C[C@@]4(C=O)[C@@H](CC[C@@H]5[C@@H]4CC[C@]4(C)[C@@H](C6=CC(=O)OC6)CC[C@]54CO)C[C@H]3O[C@@H]2O1` (stereo partly specified), the IC50 was 34 nM in the assay on U373 MG; 9 nM in the assay with A549; 27 nM in the assay on HCT-15; 5 nM in the assay with LoVo; 4 nM in assay [1]. Moreover, the MTD in the assay with Mus musculus was found to be 10 mg/kg.

Regarding `C[C@@H]1C[C@@]2(N[C@H](CC(=O)c3ccccc3)CS2)C2(O)O[C@@H]3C[C@@]4(C=O)[C@@H](CC[C@@H]5[C@@H]4CC[C@]4(C)[C@@H](C6=CC(=O)OC6)CC[C@]54CO)C[C@H]3O[C@@H]2O1` (stereo partly specified), the IC50 was 41 nM with U373 MG; 4 nM in the assay with A549; 49 nM in the assay with HCT-15; 33 nM with LoVo; 7 nM in assay [1]. In addition, in the assay on Mus musculus, the MTD was determined as 10 mg/kg.

Take `C[C@@H]1C[C@@]2(NC(=O)CS2)C2(O[Si](C)(C)C)O[C@@H]3C[C@@]4(CO[Si](C)(C)C)[C@@H](CC[C@@H]5[C@@H]4CC[C@]4(C)[C@@H](C6=CC(=O)OC6)CC[C@]54CO[Si](C)(C)C)C[C@H]3O[C@@H]2O1` (stereo partly specified): the IC50 with U373 MG is 3720 nM; in the assay with A549 it was 657 nM; in the assay with HCT-15 it was 2690 nM; in the assay with LoVo, 931 nM; in assay [1], 525 nM.
